The record followed here is PubChem BioAssay.

Active and inactive are the calls of the source.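 The calls were made as follows, unless noted: active = viability loss from added drug above about 55%, and viability with drug at most 40%, in both replicates (limit read from the data, passing the limit was not always enough); inconclusive = both conditions met in only one replicate; inactive = neither replicate meets both conditions.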

The nature of test [1]: reduced viability of SK-BR-3 breast cancer cells – cell-based, 24 h, human, pilot screen (AID 572;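 active = viability at or below 10% of carrier control in both of two separate runs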;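 also: compound exposure lasted between 18 and 24 h rather than exactly 24 h; 100% = carrier-treated control wells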). The following applies: SK-BR-3 viability, CellTiter-Glo luminescence, at 10 µM, stronger effect = lower value. For orientation: Cellular ATP, detected with luciferase, serves as a proxy for viable cell number.
Test [2] is described as follows: HUVEC growth inhibition – cell-based, human, primary screen (AID 575;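 active = viability at or below 30% in both replicate assays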;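 also: 100% = median of untreated cell wells with 0.1% DMSO on each plate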). The following applies: HUVEC proliferation, CellTiter-Glo luminescence, 72 h; at 10 µM; stronger effect = lower value. In outline:
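Test system: HUVEC primary cells. Quantity: 1250 endothelial cells in each well. Dosing: single-point 10 µM, DMSO 0.1% final. Incubation: 72 h treatment at 37 °C. Measured by: CTG luminescence. Control set: DMSO cell controls and MePR drug controls. Plate: collagen-coated 384-well format.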

Test [3] is described as follows: H69AR cell proliferation blockers – human, duplicate replicates, primary screen (AID 580;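 active = viability at or under a set limit in both replicates, limit being median viability minus 3 SD, cut at about 48% in these data, passing the limit was not always enough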;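 also: 100% = mean luminescence of untreated wells and 0% = no signal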). The following applies: H69AR lung tumor cells viability, ATP luminescence, 72 h; at 10 µM; stronger effect = lower value.
Test [4] can be described thus: MRP1 drug-resistance reversers in H69AR cells – cell-based, doxorubicin co-treatment, pilot screen (AID 601). The following applies: CellTiter-Glo, 72 h, at 10 µM; for differential viability (reversal): stronger effect = higher value.
A short description of test [5]: yeast transport mutant growth inhibition pilot in 384-well plates, post-Golgi transport modulator project (AID 636; in the data active = inhibition above about 31%). The following applies: absorbance 615 nm, about 18 h, stronger effect = higher value.
Test [6] can be described thus: growth suppression of yeast trafficking mutant, preliminary HTS, modulators of trafficking downstream of Golgi apparatus project, 1536-format plate, OD 615 nm (AID 637; in the data active = inhibition above about 30%). The following applies: yeast transport mutant growth, absorbance 615 nm, 18 h; stronger effect = higher value.
Setting [7] is: H69AR cells + 2 uM doxorubicin, measured here: viability with 2 uM doxorubicin, stronger effect = lower value.
Setting [8] is: H69AR cells, compound alone cytotoxicity.

Turning to `Nc1cccc(C(=O)O)c1`, the viability was 129% (inactive) in test [1]; 98.2% (inactive) in test [2]; 94.8% (inactive) in test [3]; 87.7% in test [4] (setting [7]); 94.8% in test [4] (setting [8]). The differential viability (reversal) in test [4] (H69AR cells + 2 uM doxorubicin) is 7.12% (inactive). Besides, the inhibition in test [5] is 1.82% (inactive); in test [6] it was 0.33% (inactive).
Take `O=C(CSc1ccc(-c2ccccc2)nn1)N1CCOCC1`: the viability in test [1] was 94% (inactive); in test [2], 105% (inactive); in test [3] it was 95.2% (inactive); in test [4] (setting [7]) it was 82%; in test [4] (setting [8]), 95.2%. Also, in test [4] (H69AR cells + 2 uM doxorubicin), the differential viability (reversal) was 13.2% (inactive). The figures for the inhibition in test [5] and in test [6] were -6.44% (inactive) and -4.73% (inactive), respectively.
Take `CSc1oc(-c2ccccc2)nc1S(=O)(=O)c1ccc(F)cc1`: the viability was 92% (inactive) in test [1]; 73.2% (inactive) in test [2]; 82.6% (inactive) in test [3]; 82.1% in test [4] (setting [7]); 82.6% in test [4] (setting [8]). Besides, the differential viability (reversal) in test [4] (H69AR cells + 2 uM doxorubicin) was 0.495% (inactive). In addition, the inhibition in test [5] is -6.3% (inactive); in test [6], -1.61% (inactive).
Turning to `COC(=O)C1=C(C)NC(C)=C(C(=O)OC)C1C(=O)OC1CCCCC1=O` (centres undefined), the viability is 89% (inactive) in test [1]; 105% (inactive) in test [2]; 97.3% (inactive) in test [3]; 94% in test [4] (setting [7]); 97.3% in test [4] (setting [8]). Further, the differential viability (reversal) in test [4] (H69AR cells + 2 uM doxorubicin) is 3.25% (inactive). For the same molecule, the inhibition in test [5] is -4.46% (inactive); in test [6] it was -0.49% (inactive).
As to `COCCc1ccc(OCC(O)CNC(C)C)cc1` (centres undefined), the viability is 117% (inactive) in test [1]; 70.4% (inactive) in test [2]; 98.3% (inactive) in test [3]; 106% in test [4] (setting [7]); 98.3% in test [4] (setting [8]). Besides, in test [4] (H69AR cells + 2 uM doxorubicin), the differential viability (reversal) is -7.28% (inactive). Besides, the inhibition in test [5] was -2.86% (inactive); in test [6], 1.33% (inactive).
As for `Cc1ccc2c(c1C)NC(C(=O)O)C1CC=CC21` (centres undefined), the viability was 91% (inactive) in test [1]; 98.1% (inactive) in test [2]; 98.2% (inactive) in test [3]; 96.7% in test [4] (setting [7]); 98.2% in test [4] (setting [8]). In addition, the differential viability (reversal) in test [4] (H69AR cells + 2 uM doxorubicin) is 1.46% (inactive). The inhibition in test [5] is -1.73% (inactive); in test [6], -1.09% (inactive).
As to `CCCC1Cc2c(sc3ncnc(N)c23)CO1` (centres undefined), the viability in test [1] was 111% (inactive); in test [2], 94.5% (inactive); in test [3], 90.9% (inactive); in test [4] (setting [7]), 101%; in test [4] (setting [8]) it was 90.9%. For the same molecule, the differential viability (reversal) in test [4] (H69AR cells + 2 uM doxorubicin) was -10.3% (inactive). The inhibition in test [5] was -0.14% (inactive); in test [6], -0.73% (inactive).
Take `Cc1csc(NC(=O)c2ccccc2C(=O)O)n1`: the viability is 103% (inactive) in test [1]; 108% (inactive) in test [2]; 95.3% (inactive) in test [3]; 95.8% in test [4] (setting [7]); 95.3% in test [4] (setting [8]). The differential viability (reversal) in test [4] (H69AR cells + 2 uM doxorubicin) was -0.43% (inactive). The inhibition in test [5] was -2.27% (inactive); in test [6] it was 1.27% (inactive).
On to `COc1ccc(NC(=O)Nc2ccccc2C)c(OC)c1`, for which the viability was 93% (inactive) in test [1]; 95.1% (inactive) in test [2]; 89% (inactive) in test [3]; 68.2% in test [4] (setting [7]); 89% in test [4] (setting [8]). Also, the differential viability (reversal) in test [4] (H69AR cells + 2 uM doxorubicin) is 20.8% (inactive). Besides, the inhibition in test [5] is -4.8% (inactive); in test [6], -1.09% (inactive).
Turning to `COc1cccc(Nc2nnc(SCC(=O)N3CC(C)OC(C)C3)s2)c1` (centres undefined), the viability was 92% (inactive) in test [1]; 75.3% (inactive) in test [2]; 102% (inactive) in test [3]; 99.1% in test [4] (setting [7]); 102% in test [4] (setting [8]). Moreover, the differential viability (reversal) in test [4] (H69AR cells + 2 uM doxorubicin) was 2.69% (inactive). The inhibition is -2.4% (inactive) in test [5] and -0.36% (inactive) in test [6].
Consider `O=C(O)CSc1ncn[nH]1`, for which the viability in test [1] is 87% (inactive); in test [2], 102% (inactive); in test [3], 109% (inactive); in test [4] (setting [7]), 108%; in test [4] (setting [8]), 109%. Also, in test [4] (H69AR cells + 2 uM doxorubicin), the differential viability (reversal) was 0.37% (inactive). Further, the inhibition in test [5] was -6.58% (inactive); in test [6] it was 6.73% (inactive).
Turning to `CC(C)OC(=O)C1C2C=CC3(CN(Cc4cccs4)C(=O)C13)O2` (centres undefined), the viability was 89% (inactive) in test [1]; 96.7% (inactive) in test [2]; 90.1% (inactive) in test [3]; 93.8% in test [4] (setting [7]); 90.1% in test [4] (setting [8]). In addition, the differential viability (reversal) in test [4] (H69AR cells + 2 uM doxorubicin) was -3.73% (inactive). In addition, the results for the inhibition in test [5] and in test [6] were -6.44% (inactive) and 2.42% (inactive), respectively.
As to `O=C(O)CCC(=O)NC1CCCCC1NC(=O)CCC(=O)O` (centres undefined), the viability is 104% (inactive) in test [1]; 111% (inactive) in test [2]; 99% (inactive) in test [3]; 91.6% in test [4] (setting [7]); 99% in test [4] (setting [8]). For the same molecule, the differential viability (reversal) in test [4] (H69AR cells + 2 uM doxorubicin) is 7.37% (inactive). Besides, the inhibition in test [5] is -5.47% (inactive); in test [6], 0.73% (inactive).
For `CCC(C(=O)OCCN(CC)CC)c1ccccc1` (centres undefined), the viability in test [1] is 114% (inactive); in test [2], 86.8% (inactive); in test [3], 86.7% (inactive); in test [4] (setting [7]) it was 87.5%; in test [4] (setting [8]), 86.7%. The differential viability (reversal) in test [4] (H69AR cells + 2 uM doxorubicin) was -0.8% (inactive). The inhibition in test [5] is -1.56% (inactive); in test [6], 2.33% (inactive).
With `COCCCNC(=O)CCn1c(=O)c2ccccc2n(CC(=O)Nc2ccc(C)cc2C)c1=O`, the viability in test [1] is 101% (inactive); in test [2], 106% (inactive); in test [3], 87.1% (inactive); in test [4] (setting [7]), 79.9%; in test [4] (setting [8]), 87.1%. Moreover, the differential viability (reversal) in test [4] (H69AR cells + 2 uM doxorubicin) is 7.22% (inactive). The inhibition in test [5] was 1.3% (inactive); in test [6], -5.41% (inactive).
For the molecule `COC(=O)C1=C(C)Nc2ncnn2C1c1ccco1` (centres undefined), the viability was 80% (inactive) in test [1]; 91.8% (inactive) in test [2]; 85.9% (inactive) in test [3]; 81.2% in test [4] (setting [7]); 85.9% in test [4] (setting [8]). Further, the differential viability (reversal) in test [4] (H69AR cells + 2 uM doxorubicin) is 4.73% (inactive). Further, the inhibition is -8.49% (inactive) in test [5] and 4.91% (inactive) in test [6].
On to `CCCCOC(=O)c1cccc(NC(=O)CC)c1`, for which the viability in test [1] is 113% (inactive); in test [2], 91.1% (inactive); in test [3], 89.6% (inactive); in test [4] (setting [7]), 88.3%; in test [4] (setting [8]) it was 89.6%. In test [4] (H69AR cells + 2 uM doxorubicin), the differential viability (reversal) is 1.34% (inactive). For the same molecule, the inhibition is 5.71% (inactive) in test [5] and 13.4% (inactive) in test [6].
Regarding `CN(CCc1ccccn1)c1ncnc2[nH]ncc12`, the viability in test [1] is 102% (inactive); in test [2], 116% (inactive); in test [3], 97.6% (inactive); in test [4] (setting [7]), 87.6%; in test [4] (setting [8]), 97.6%. The differential viability (reversal) in test [4] (H69AR cells + 2 uM doxorubicin) is 9.97% (inactive). The inhibition in test [5] was -6.62% (inactive); in test [6] it was -2.36% (inactive).

A word on the viability: it is a read-out of living cells in per cent, often relative to untreated cells. For orientation: inhibition means the drop in the measured response relative to a control, in per cent.
